# Screens from PubChem.
# KDM4C inh: inhibitors of GASC-1 (KDM4C) histone demethylase, primary screen, biochemical, single concentration HTS | Lysine-specific demethylase 4C (Homo sapiens), Q9H3R0 | GST-KDM4C 2-372, H3K9me3 peptide, LANCE TR-FRET | inhibition, % at 12.5 µM | 96,000 compounds, 0.15% hits;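 active = mean replicate inhibition above about 25%, with at least 55% of replicates also reaching it, limit read from the data, passing the limit was not always enough; inconclusive = only one of those two conditions met; inactive = neither condition met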
# Target sequence (Q9H3R0 2-372 limits assumed): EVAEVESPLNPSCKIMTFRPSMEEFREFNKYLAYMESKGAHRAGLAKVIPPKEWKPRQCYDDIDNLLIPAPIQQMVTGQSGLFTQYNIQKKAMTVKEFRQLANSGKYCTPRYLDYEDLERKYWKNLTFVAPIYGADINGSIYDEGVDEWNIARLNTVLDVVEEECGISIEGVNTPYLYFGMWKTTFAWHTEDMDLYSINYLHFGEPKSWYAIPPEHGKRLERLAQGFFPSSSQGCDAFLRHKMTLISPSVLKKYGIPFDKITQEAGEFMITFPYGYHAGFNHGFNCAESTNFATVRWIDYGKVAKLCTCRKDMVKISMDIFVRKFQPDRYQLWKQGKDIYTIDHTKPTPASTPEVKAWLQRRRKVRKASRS
#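 Assay system: GST-GASC-1 enzyme fragment 2-372 | Amount: 10 nM enzyme | Medium: HEPES buffer, pH 7.5, plus ascorbate | Reagent: H3K9me3 peptide substrate, Fe(II), 2-oxoglutarate | Doses: Single-point compound screen | Incubation: 30 min demethylation and 1 h detection at room temperature | Measured by: LANCE TR-FRET, excitation 340 nm, emissions 618 and 671 nm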
# T cruzi growth-1: T. cruzi intracellular proliferation inhibitors, primary screen, cell-based, beta-gal Tulahuen parasites, NIH3T3 host, luminescence. T. cruzi beta-gal in NIH3T3, GalScreen luminescence, 90 h. inhibition, % at 8.34 µM. 77,000 compounds, 5.9% hits. AID 624255, 2012;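 active = mean inhibition above about 93%, with at least 55% of replicates each passing it, limit read from the data, passing the limit was not always enough; inconclusive = only one of those two conditions holds; inactive = neither condition holds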
# IDH1 R132H inh: inhibitors of IDH1 R132H reductase, primary screen, biochemical, plate reader, single point. Isocitrate dehydrogenase [NADP] cytoplasmic (Homo sapiens), O75874. diaphorase/resazurin fluorescence, 60 min. inhibition, % at 10 µM. 70,000 compounds, 0.18% hits; in the data active = inhibition above about 34%; inconclusive = no clear call, values can overlap the other calls; inactive = below about 11%;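 also: 0% = DMSO and 100% = no enzyme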
# Target sequence (O75874 whole entry R132H): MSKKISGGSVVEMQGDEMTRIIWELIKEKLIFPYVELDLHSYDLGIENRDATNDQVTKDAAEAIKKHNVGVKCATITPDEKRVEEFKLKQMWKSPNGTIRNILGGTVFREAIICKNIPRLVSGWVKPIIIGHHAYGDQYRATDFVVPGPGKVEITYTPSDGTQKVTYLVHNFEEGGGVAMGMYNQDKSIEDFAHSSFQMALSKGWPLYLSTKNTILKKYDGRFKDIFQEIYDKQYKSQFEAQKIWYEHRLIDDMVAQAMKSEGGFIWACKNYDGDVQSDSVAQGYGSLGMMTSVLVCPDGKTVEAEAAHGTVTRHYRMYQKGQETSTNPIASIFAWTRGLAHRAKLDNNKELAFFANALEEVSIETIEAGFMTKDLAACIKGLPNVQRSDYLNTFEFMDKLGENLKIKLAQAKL
# T cruzi growth-2: T. cruzi intracellular proliferation inhibitors, confirmation, cell-based, NIH3T3 host, beta-gal parasite, luminescence, cherry-pick; shares compounds with T cruzi growth-1; T. cruzi beta-gal in NIH3T3, GalScreen luminescence, 90 h; inhibition, % at 8.35 µM; 5,600 compounds, 72% hits;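 active = mean replicate inhibition above about 95% and at least 55% of replicates individually reaching it, limit read from the data; inconclusive = only one of the two criteria is met; inactive = neither criterion is met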
# T cruzi growth-3: inhibitors of intracellular T. cruzi replication, confirmation, NIH3T3 host cells, beta-gal parasites, cherry-pick, set 2; inhibition, % at 2.09 µM; shares compounds with T cruzi growth-1; T. cruzi beta-gal in NIH3T3, GalScreen luminescence, 90 h; AID 651740, 2012; 5,600 compounds, 21% hits;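 active = mean inhibition above about 95%, with at least 55% of replicates also reaching it, limit read from the data; inconclusive = meets just one of the two conditions; inactive = meets neither condition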;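 also: plate controls were neutral control median for no effect and positive control median for full effect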
# NIH3T3 tox: cytotoxicity in mouse NIH/3T3 fibroblasts, confirmation, cytotoxicity control for T. cruzi proliferation inhibitor project, cell-based, cherry-pick, single point | shares compounds with T cruzi growth-1 | cytotoxicity (signal decrease), % at 8.35 µM | 5,600 compounds, 14% hits | AID 651742, 2012 | NIH/3T3 viability, CellTiter-Glo ATP luminescence, 90 h;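 active = mean signal decrease across replicates above about 35% based on untreated-well scatter, with enough replicates individually passing, limit read from the data; inconclusive = no rule stated though some were filed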;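 also: 0% = median of neutral control wells and 100% = median of positive control wells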
# NIH3T3 tox 2: NIH/3T3 fibroblast cytotoxicity, confirmation, cytotoxicity control, cell-based, cherry-pick, single point, set 2; AID 651744, 2012; inhibition, % at 24.9 µM; NIH/3T3 viability, CellTiter-Glo ATP luminescence, 90 h; 5,600 compounds, 56% hits; shares compounds with T cruzi growth-1;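 active = mean loss of cell viability signal at or above a set limit, and enough replicates individually reaching it; inconclusive = meets only the mean limit or only the replicate share; inactive = meets neither condition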;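 also: 0% = median of neutral control wells and 100% = median of positive control wells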
# Starred values were filed as active, the others as inactive; ? = inconclusive; . = no result given; ! = a repeat was not active. The entries come from a sample that favours hits as a whole.
SMILES,KDM4C inh,T cruzi growth-1,IDH1 R132H inh,T cruzi growth-2,T cruzi growth-3,NIH3T3 tox,NIH3T3 tox 2
C[C@@H]1CN([C@H](C)CO)C(=O)c2c(c3ccccc3n2C)-c2ccccc2CO[C@@H]1CN(C)Cc1ccc2c(c1)OCCN2C,-0.7,.,.,.,.,.,.
C[C@@H]1CN([C@H](C)CO)C(=O)c2cccc(NS(=O)(=O)c3ccccc3)c2O[C@@H]1CN(C)CC1CCCCC1,1.2,56.5,0.0,.,.,.,.
C[C@@H]1CCCCO[C@@H](CN(C)C(=O)Nc2cccc3ccccc23)[C@H](C)CN([C@@H](C)CO)C(=O)c2cc(NS(C)(=O)=O)ccc2O1,-1.1,116.1*,.,-32.4,9.1,-12.4,-14.2
Cc1noc(C)c1S(=O)(=O)Nc1ccc2c(c1)C(=O)N([C@H](C)CO)C[C@@H](C)[C@@H](CN(C)Cc1ccc(C(=O)O)cc1)OCCCC[C@H](C)O2,1.8,21.7,0.4,.,.,.,.
COc1cccc(NC(=O)N(C)C[C@@H]2Oc3cc(-c4ccccc4OC)ccc3S(=O)(=O)N([C@H](C)CO)C[C@H]2C)c1,0.7,.,.,.,.,.,.
C[C@H]1CN([C@@H](C)CO)S(=O)(=O)c2ccc(-c3ccc(C#N)cc3)cc2O[C@H]1CN(C)Cc1ccccn1,2.4,.,0.7,.,.,.,.
CCCC#Cc1ccc2c(c1)[C@H]1[C@H](CCN1S(=O)(=O)c1cn(C)cn1)[C@H](CO)N2,1.3,.,.,.,.,.,.
C[C@H](CO)N1C[C@H](C)[C@H](CN(C)Cc2ccncc2)Oc2ncc(C#Cc3ccncc3)cc2C1=O,1.8,47.4,19.9,.,.,.,.
O=C(C[C@H]1C[C@H]2c3cc(NC(=O)C4CCOCC4)ccc3O[C@H]2[C@@H](CO)O1)NCc1ccc(Oc2ccccc2)cc1,-9.3,20.5,0.4,.,.,.,.
CC(C)NC(=O)N1[C@H](CO)[C@H](c2ccc(C#CC3CCCCC3)cc2)[C@@H]1C#N,-1.1,106.7*,.,97.7*,115.5*,30.5,53.9*
C[C@@H]1CCCCO[C@@H](CN(C)Cc2ccc(Cl)c(Cl)c2)[C@@H](C)CN([C@H](C)CO)C(=O)c2cc(NC(=O)Nc3ccccc3)ccc2O1,.,93.6,.,.,.,.,.
C[C@H](CO)N1C[C@H](C)[C@@H](CN(C)C(=O)CCCN(C)C)OCCCC[C@H](C)Oc2ccc(NC(=O)Nc3ccc(C(F)(F)F)cc3)cc2C1=O,2.6,17.1,3.6,.,.,.,.
CCCNC(=O)C[C@@H]1CC[C@H]2[C@H](COc3ccc(NC(=O)c4ccc(OC)cc4)cc3C(=O)N2C)O1,2.9,44.6,.,.,.,.,.
COc1ccc(S(=O)(=O)N(C)C[C@H]2Oc3ccc(NC(=O)Cn4cnnn4)cc3C(=O)N([C@@H](C)CO)C[C@@H]2C)cc1,-0.3,99.7*,-1.3,-12.7,-13.6,-5.9,13.6
COc1ccc(-c2ccc([C@@H]3[C@H]4CN(C(=O)NC(C)C)CCCCN4[C@H]3CO)cc2)cc1,0.4,68.8,.,.,.,.,.
O=C(Nc1ccccc1F)N1CCCCN2[C@H](C1)[C@H](c1ccc(-c3cccnc3)cc1)[C@@H]2CO,-0.8,104.3*,.,?,-6.9,-11.4,-12.2
C[C@H](CO)N1C[C@H](C)[C@@H](CN(C)S(C)(=O)=O)Oc2ccc(NS(=O)(=O)c3cccs3)cc2C1=O,0.0,-38.3,.,.,.,.,.
C[C@@H]1CN([C@@H](C)CO)C(=O)Cc2cc(NC(=O)C3CC3)ccc2O[C@H]1CN(C)CC1CC1,2.0,-20.2,0.4,.,.,.,.
Cc1cccc(-c2ccc([C@@H]3[C@H](CO)N4CCCCN(C(=O)c5cccnc5)C[C@@H]34)cc2)c1,17.1,105.1*,.,65.9,5.7,23.4,35.5*
O=C(Nc1ccccc1F)N1CCCCN2[C@@H](CO)[C@H](c3ccc(C#Cc4ccccc4)cc3)[C@@H]2C1,-1.0,95.1*,.,?,115.0*,118.7*,103.7*
CCCC#Cc1ccc([C@@H]2[C@@H](CO)N(C(=O)C3CCC3)[C@H]2C#N)cc1,-0.9,92.0,.,.,.,.,.
C[C@H](NC(=O)C[C@H]1C[C@H]2c3cc(NC(=O)NC4CCCCC4)ccc3O[C@H]2[C@@H](CO)O1)c1ccccc1,0.7,2.5,0.2,.,.,.,.
CC(=O)N1[C@H](C(=O)NCC2CC2)[C@@H](CO)[C@@H]2Cn3c(ccc(-c4ccccc4F)c3=O)[C@@H]21,0.2,25.2,.,.,.,.,.
CCS(=O)(=O)N1CCCCN2[C@@H](CO)[C@H](c3ccc(C#Cc4ccccc4OC)cc3)[C@@H]2C1,-2.2,114.2*,.,110.4*,94.8,24.8,82.6*
CCCNC(=O)[C@@H]1[C@@H](CO)[C@@H]2Cn3c(cccc3=O)[C@@H]2N1CC1CCCCC1,2.6,1.6,.,.,.,.,.
SMILES,KDM4C inh,T cruzi growth-1,IDH1 R132H inh,T cruzi growth-2,T cruzi growth-3,NIH3T3 tox,NIH3T3 tox 2
OC[C@@H]1[C@H](c2ccc(C#CC3(O)CCCC3)cc2)[C@@H]2CN(Cc3cccnc3)CCCCN12,-0.2,101.2*,.,107.5*,91.1,18.7,22.9
O=C(Nc1cc(F)ccc1F)N1CCCCN2[C@@H](CO)[C@H](c3ccc(-c4ccncc4)cc3)[C@@H]2C1,-0.7,68.6,.,.,.,.,.
O=C(C[C@@H]1CC[C@H]2[C@@H](COC[C@H](O)CN2C(=O)Nc2ccc(Cl)cc2)O1)NCCc1ccncc1,2.0,128.5*,.,87.5,60.6,9.0,11.3
CO[C@H](CN(C)C(=O)C1CCOCC1)[C@H](C)CN(C(=O)Nc1ccc(C(F)(F)F)cc1)[C@H](C)CO,0.6,113.5*,0.1,104.2*,39.3,11.2,44.9*
COc1cccc(C(=O)Nc2ccc3c(c2)C(=O)N(C)C[C@@H](OC)[C@H](C)CN(CCc2ccccc2)[C@H](C)CO3)c1,-0.9,100.0*,0.1,103.8*,80.1,-16.0,-15.2
O=C(Nc1ccccc1F)N[C@H]1C=C[C@H](CC(=O)N2CCCCC2)O[C@@H]1CO,.,-4.5,0.4,.,.,.,.
CCCNC(=O)N1CC2(CCN(CC3CC3)CC2)c2c(n(C)c3cc(OC)ccc23)[C@H]1CO,-1.1,.,.,.,.,.,.
C[C@@H]1CCCCO[C@H](CN(C)S(=O)(=O)c2ccccc2)[C@H](C)CN([C@H](C)CO)C(=O)c2cc(NS(=O)(=O)c3ccc(Cl)cc3)ccc2O1,-1.8,116.9*,1.7,99.5*,102.0*,17.2,4.4
CCCNC(=O)N[C@@H]1CC[C@H](CC(=O)NC2CCCCC2)O[C@H]1CO,4.8,.,0.1,.,.,.,.
C[C@@H]1CN([C@@H](C)CO)S(=O)(=O)c2ccc(C#CC3CCCCC3)cc2O[C@H]1CN(C)Cc1cccnc1,-1.7,90.3,-0.3,.,.,.,.
